# ARFGAP1 inh: rat ARFGAP1 inhibition; Arfgap1-stimulated ARF1 GTP hydrolysis, GDP FP detection; Q62848; hit rate 0.26% among 360,000; AID 651572; inhibition, % at 16.5 µM;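 active = inhibition above a per-plate limit, mean inhibition of low control wells plus 3 SD, cut at about 25% in these data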;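 also: 0% = DMSO wells with enzyme and 100% = wells lacking Arfgap1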
# Target sequence (Q62848 1-136 limits assumed): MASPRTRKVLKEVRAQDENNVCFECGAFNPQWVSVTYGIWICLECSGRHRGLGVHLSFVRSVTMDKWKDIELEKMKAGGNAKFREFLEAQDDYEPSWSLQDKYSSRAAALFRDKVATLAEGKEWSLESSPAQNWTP
#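 Material – truncated rat Arfgap1 GAP domain · Buffer or medium – HEPES-based buffer, pH 7.5 · Reagent – human ARF1(Δ1-17)-GTP substrate · Dosing – 16.5 µM single point, 1.26% DMSO · Schedule – GTP hydrolysis reaction 2 h at 25 °C · Technique – GDP detection by fluorescence polarization · Benchmarks – No-Arfgap1 wells (100%) versus DMSO full-reaction wells (0%) · Repeats – single replicate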
# Neddylation inh: blocks human cullin neddylation | TR-FRET cullin neddylation, biochemical | inhibition, % at 25 µM | hit rate 0.58% among 360,000 | AID 651699; in the data active = inhibition above about 36%
# Cardio protect: myocardial damage modulation in H9c2 cells; protection from H2O2 cell death, % at 20 µM; hit rate 0.63% among 360,000; AID 588492; H9c2 cardiomyocytes, H2O2 injury protection, ATPLite, 2 h;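 active = compounds giving at least 50% protection of heart cells from peroxide-induced death in the single-dose screen, raw or plate-pattern-corrected value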;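 also: 0% = DMSO wells with peroxide and 100% = DMSO wells without peroxide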
# ASAP1 GAP inh: ASAP1 ArfGAP inhibition | Q9ULH1 | ASAP1-stimulated ARF1 GTP hydrolysis, GDP FP detection | inhibition, % at 16.5 µM | hit rate 0.19% among 360,000; in the data active = inhibition above about 25%;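 also: 0% = vehicle with enzyme and substrate and 100% = no enzyme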
# Target sequence (Q9ULH1 325-724 limits assumed): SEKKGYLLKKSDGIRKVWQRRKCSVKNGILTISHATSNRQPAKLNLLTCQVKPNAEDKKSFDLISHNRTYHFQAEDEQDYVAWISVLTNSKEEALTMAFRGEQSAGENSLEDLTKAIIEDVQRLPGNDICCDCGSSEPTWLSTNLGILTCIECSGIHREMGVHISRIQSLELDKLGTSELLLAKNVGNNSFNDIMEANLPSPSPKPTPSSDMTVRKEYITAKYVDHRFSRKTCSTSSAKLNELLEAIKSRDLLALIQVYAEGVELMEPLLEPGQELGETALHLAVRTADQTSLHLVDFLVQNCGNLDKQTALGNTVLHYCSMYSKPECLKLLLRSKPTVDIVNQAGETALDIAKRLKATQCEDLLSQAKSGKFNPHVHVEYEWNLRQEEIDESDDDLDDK
# Active calls of the source: *; nt = no result shown. Sampled rows, rich in hits. Any-hit rate of the full collection: about 1.6%.
SMILES,ARFGAP1 inh,Neddylation inh,Cardio protect,ASAP1 GAP inh
CC(=O)NC(c1cc(Cl)c2cccnc2c1O)C1CC1 (stereo not drawn),-3.8,-12.8,59.7*,-4.5
CCCN(C(=O)CCc1cn(CCC)c2ccccc12)c1ccc(Oc2cccnc2)cc1,2.2,nt,nt,-5.5
COc1ccc(NC(=O)CN(C)C(=O)Cc2n[nH]c(=O)c3ccccc23)cc1,1.0,-1.2,61.3*,-18.2
COc1ccccc1NS(=O)(=O)c1cc(NC(=O)Cc2n[nH]c(=O)c3ccccc23)ccc1Cl,-15.1,-8.6,69.9*,-11.7
C[C@@H]1NS(=O)(=O)c2c(F)cccc2O[C@@H]1c1ccccc1,6.4,nt,nt,3.0
COC(=O)c1c(NC(=O)C2CC=CCC2C(=O)O)sc(C)c1C (stereo not drawn),5.6,9.0,-5.5,-1.8
Cc1cc2c(nc1C)CCCN2S(=O)(=O)c1ccccc1,-11.2,nt,nt,3.6
Cn1c(=O)[nH]c(=O)c2c1nc(N(CCO)Cc1ccccc1)n2CCCc1ccccc1,0.4,7.1,52.3*,-3.1
CC(=O)CCc1ccc(Oc2nc(-c3cccnc3)nc3ccccc23)cc1,-1.0,-3.8,54.9*,-3.4
COc1cccc(-c2nnc(NC(=O)c3ccc(Cl)s3)o2)c1,4.1,2.8,58.2*,-11.1
Cc1c(C(=O)NCc2ccccc2C(F)(F)F)sc(=O)n1Cc1ccccc1C#N,-2.9,4.1,3.9,-0.1
CN(C)C(=O)COc1ccc2ccc(=O)oc2c1,-0.4,24.9,2.0,7.4
CCN(C[C@H]1N[C@@](Cc2ccccc2)(C(=O)OC)[C@H]2C(=O)N(Cc3ccccc3)C(=O)[C@@H]12)S(=O)(=O)c1ccccc1,7.7,-5.2,17.9,-4.7
CNC(=O)NC(=O)C(C)OC(=O)c1c2c(nc3ccccc13)/C(=C/c1cccs1)CC2 (stereo not drawn),5.4,44.8*,12.7,6.8
O=C(CCSc1nc2ccccc2s1)N/N=C/c1c(O)ccc2ccccc12,7.7,-82.2,53.9*,6.5
C#CCNC(=O)C[C@H]1C[C@@]2(C(=O)OC)C(=C[C@H](COCc3ccccc3)O[C@@H]2C)N(CCC2=CCCCC2)C1=O,-0.5,nt,nt,-0.9
CCOC(=O)C1=C(C)NC(C)=C(C(=O)OCC)C1C(=O)OCC(=O)NCc1ccc(F)cc1,0.8,46.8*,30.6,-3.0
COC(=O)c1cc(C(=O)OCC(=O)N2c3ccccc3NC(=O)C2(C)C)cc([N+](=O)[O-])c1,nt,-27.9,57.5*,nt
COC(=O)C[C@@H]1C=C[C@@H](NC(C)=O)[C@@H](CO)O1,-5.4,-10.0,nt,10.4
COc1ccc(-c2cc(=O)oc3cc(O)ccc23)cc1,10.0,nt,43.8,1.8
CC(OC(=O)Cn1[nH]c(=O)c2ccccc2c1=O)C(=O)NC1(C#N)CCCCC1 (stereo not drawn),-6.3,6.4,70.0*,0.7
COc1ccccc1C(=O)Nc1nc(-c2ccc3c(c2)OCCO3)cs1,0.6,-51.1,64.5*,-1.2
COc1ccc(C2SCC(C(=O)O)N2C(C)=O)cc1 (stereo not drawn),-12.5,0.6,11.9,-2.0
COc1ccc(C(=O)NNC(=O)CCc2nc3ccccc3c(=O)[nH]2)cc1,4.1,-7.9,63.5*,0.8
O=C(C[C@H]1C/C=C\CC[C@H](Cc2ccc(F)cc2)C(=O)O[C@@H](c2ccccc2)CNC1=O)N[C@@H](CO)Cc1ccccc1,5.5,-1.2,41.8,1.9
SMILES,ARFGAP1 inh,Neddylation inh,Cardio protect,ASAP1 GAP inh
CCOc1cc(/C=C/c2nc3ccccc3c(=O)[nH]2)ccc1O,0.2,23.6,57.1*,21.3
Cc1ccc(-c2n[nH]c(=O)c3ccccc23)cc1N,-5.7,-4.5,67.6*,0.0
COc1ccc(/C=N/NC(=O)c2sccc2OCc2ccc(F)cc2)cc1OC,4.9,29.5,53.2*,1.9
Cc1ccc(C2=C(O)c3ccccc3C(=O)C2=O)cc1,-1.9,-43.8,-7.4,-7.7
COc1cc(/C=N/NC(=O)c2cc3c(ccc4ccccc43)o2)cc(OC)c1O,-5.8,42.4*,13.6,3.7
Cc1[nH]c2ccccc2c1CC(=O)Nc1ccc(Nc2ccncc2)cc1,-5.2,nt,nt,8.7
O=C(O)c1cc2ccc3cccc4ccc(c1)c2c34,-5.7,52.2*,2.7,4.9
O=C(CSc1nnc(-c2cccnc2)o1)c1cc2ccccc2oc1=O,4.3,-22.5,51.1*,2.7
O=C1c2cccc3c([N+](=O)[O-])ccc(c23)C(=O)N1c1nccs1,6.9,54.6*,-22.8,2.8
O=C1c2ccccc2C(Nc2ccc3c(c2)OCCO3)N1c1ccccn1 (stereo not drawn),1.4,2.1,18.4,2.7
COc1cccc(NC(=O)CN(C)C(=O)Cc2n[nH]c(=O)c3ccccc23)c1,-4.2,1.9,79.1*,0.1
CNc1cccc(-c2cccc(C(=O)N3CCOCC3)c2)n1,-21.9,12.6,-3.3,-9.3
COc1ccc(NS(=O)(=O)c2cc(NC(=O)Cc3n[nH]c(=O)c4ccccc34)ccc2OC)cc1,-2.3,-59.8,70.5*,-12.8
Cc1ccc(N=c2oc3cc(O)ccc3cc2C(N)=O)cc1,10.5,48.0*,-35.6,3.4
COC(=O)C1=C(C)N(Cc2ccccc2C(F)(F)F)C(=NCc2ccc3c(c2)OCO3)NC1c1ccccc1 (stereo not drawn),4.9,nt,nt,0.1
CCOc1cc(/C=N/NC(N)=O)cc(Br)c1OCC(=O)Nc1cccc2ccccc12,-4.5,-0.2,56.9*,4.5
Cc1[nH]c2ccccc2c1/C=N/Nc1nc2ccccc2[nH]1,8.9,53.4*,-18.1,-3.7
CC1=C(c2ccccc2)C(=O)C(C)(C)CC1=O,12.0,nt,nt,-3.9
COc1ccc(N(C(=O)c2snc(C(N)=O)c2N)C(C(=O)NCc2ccc(F)cc2)c2ccc(O)cc2)cc1 (stereo not drawn),7.4,34.8,19.2,17.5
O=C(COC(=O)CCc1nc2ccccc2c(=O)[nH]1)NC(c1ccccc1)c1ccccc1,5.0,-31.1,58.6*,-1.5
C[C@H]1CN(C(=O)OC(C)(C)C)CCN1c1ccc(N2CC[C@H](O)C2)c(C#N)c1,-6.5,nt,nt,-3.4
Cc1ccc(OCC(=O)N2CCN(C3=NS(=O)(=O)c4ccccc43)CC2)cc1,-21.9,0.9,3.1,0.5
Cc1cc(NC(=O)c2ccccc2)nc2c1c(=O)oc1ccccc12,2.6,-340.4,40.6,6.5
N#CC(c1c(Cl)cccc1N1CCCCC1)N1CCCCC1 (stereo not drawn),-6.2,nt,nt,-21.1
COC1=C/C(=C/c2c(O)c(C#N)c3ccccn23)C=CC1=O,9.2,39.0*,0.4,4.7
COc1ccccc1/C=C\C(=O)NCC(=O)N/N=C/c1cccc(OC)c1O,0.2,5.9,72.4*,13.0
CNc1cncc(-c2cccnc2)n1,0.5,nt,-1.0,-17.4
CCN1C(=O)[C@H]2[C@@H](c3ccc(-c4ccc(C(C)=O)cc4)cc3)N[C@@](C)(C(=O)OC)[C@H]2C1=O,nt,-41.0,52.4*,nt

# Source: PubChem (several laboratories)
